{
  "source": "paper PMC4245161",
  "about": "(ACS Chemical Biology, 2014)",
  "key": {"[1]": {"test_system": "acetylated H3 at the CMV promoter in LDR cells", "test": "Chromatin immunoprecipitation of acetylated H3 at the CMV promoter", "assay_type": "cell-based, mouse", "details": "250 ng/mL, 24 h", "summary_of_the_method": "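LDR cells (C127 mouse mammary line carrying a silenced CMV-GFP reporter; DMEM, 10% heat-inactivated FBS) treated with test compound at 250 ng/mL or DMSO vehicle (24 h per legend; overnight per methods). Formaldehyde cross-linking, then ChIP by standard protocol with anti-acetylated H3 antibody. After cross-link reversal, PCR with CMV-promoter primers run on a gel. Controls were a no-antibody background and 10% input.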"}, "[2]": {"test_system": "GFP transcript in LDR cells", "assay_type": "cell-based, mouse", "details": "200 nM, 24 h, relative to DMSO-treated cells"}},
  "data": [
    {"compound": "CC(/C=C/C(=O)NO)=C\\[C@@H](C)C(=O)c1ccc(N(C)C)cc1", "note": "[Trichostatin A]", "values": [
      {"measurement": "histone acetylation at the CMV promoter (ChIP)", "setting": "[1]", "value": "markedly increases"},
      {"measurement": "induction of GFP transcripts", "setting": "[2]", "value": "at least 5 fold"}
    ]}
  ]
}
